# Test results from ChEMBL document CHEMBL1148699, “Characterization of the intracellular mechanisms involved in the antiaggregant properties of cinnamtannin B-1 from bay wood in human platelets” (2007).
# Activity calls are given as the source filed them. The rule behind the calls is not given here.
# Assays:
# Platelet [1] = test: Effect on thrombin-induced human platelet aggregation assessed as lag time at 10 uM after 10 mins; assay type: functional
# Procedure, shortened: (§1)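 Washed human platelets (aspirin 100 µM and apyrase in PRP) suspended in HBS pH 7.45 with 1 mM Ca2+. Preincubated 10 min with 10 µM agent or DMSO vehicle, then stimulated with 0.1 U/mL thrombin at 37 °C with stirring at 1200 rpm in an aggregometer. Lag time, % rate and % aggregation read from traces; mean ± SEM of four determinations.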
# Platelet [2] = test: Effect on rate of thrombin-induced human platelet aggregation at 10 uM after 10 mins; assay type: functional; procedure, shortened: as §1
# Platelet [3] = test: Effect on thrombin-induced human platelet aggregation at 10 uM after 10 mins; assay type: functional; procedure, shortened: as §1
# [4] = molecular target: Proto-oncogene tyrosine-protein kinase Src (Homo sapiens) (UniProt P12931); test: Inhibition of thrombin-induced pp60src activation at 10 uM after 30 mins
# Proto-oncogene tyrosine-protein kinase Src (Homo sapiens), sequence (P12931 2-536 limits assumed): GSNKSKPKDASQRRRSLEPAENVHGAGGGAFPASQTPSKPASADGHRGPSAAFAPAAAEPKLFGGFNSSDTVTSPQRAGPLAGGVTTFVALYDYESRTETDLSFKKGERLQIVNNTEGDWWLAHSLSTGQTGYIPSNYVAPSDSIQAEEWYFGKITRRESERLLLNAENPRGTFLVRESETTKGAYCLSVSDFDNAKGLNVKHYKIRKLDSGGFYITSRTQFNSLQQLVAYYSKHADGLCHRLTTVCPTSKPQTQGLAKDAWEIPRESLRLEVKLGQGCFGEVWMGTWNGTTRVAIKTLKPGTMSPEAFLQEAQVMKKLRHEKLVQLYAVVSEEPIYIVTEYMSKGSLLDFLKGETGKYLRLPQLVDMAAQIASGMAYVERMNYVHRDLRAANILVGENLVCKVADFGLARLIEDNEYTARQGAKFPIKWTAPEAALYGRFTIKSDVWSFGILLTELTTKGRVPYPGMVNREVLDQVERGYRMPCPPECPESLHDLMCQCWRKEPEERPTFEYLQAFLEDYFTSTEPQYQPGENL
# Procedure, shortened: (§2)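 Platelets in HBS with 1 mM Ca2+ pretreated 30 min at 37 °C with 10 µM compound, alone or with 300 U/mL catalase (10 min). Sampled 10 s before and 60 s after 0.1 U/mL thrombin. SDS-PAGE and immunoblot with anti-phospho-c-Src Y416, reprobed for total pp60src. Densitometry as % of untreated resting cells; mean ± SEM, four experiments.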
# [5] = molecular target: Proto-oncogene tyrosine-protein kinase Src (Homo sapiens) (UniProt P12931); test: Inhibition of thrombin-induced pp60src activation in presence of catalase; procedure, shortened: as §2
# Platelet [6] = test: Effect on thrombin-induced calcium mobilization in human platelets; assay type: functional, cell-based
# Procedure, shortened: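 Platelets loaded with 2 µM fura-2/AM for 45 min at 37 °C, 2 × 10^8 cells/mL, stirred at 37 °C. Exposed to 10 µM compound for 30 min. Ca2+-free medium with 100 µM EGTA, then 0.1 U/mL thrombin. Excitation 340/380 nm, emission 505 nm; ratio calibrated to [Ca2+]i. Peak rise above basal taken; n = 6.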
# Platelet [7] = test: Effect on thrombin-induced human platelet aggregation assessed as lag time at 0.1 uM; assay type: functional
# Procedure, shortened: (§3)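 Washed human platelets (from aspirin- and apyrase-treated PRP) in HEPES-buffered saline, pH 7.45, with 1 mM Ca2+. Preincubated 30 min with 0.1-10 µM compound (10 mM DMSO stock) or vehicle. Stimulated with 0.1 U/mL thrombin or 10 µM ADP. Read in an aggregometer at 37 °C, stirred at 1200 rpm, as lag time, % rate and % aggregation. Mean ± SEM, six determinations.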
# Platelet [8] = test: Effect on thrombin-induced human platelet aggregation assessed as lag time at 1.0 uM; assay type: functional; procedure, shortened: as §3
# Platelet [9] = test: Effect on thrombin-induced human platelet aggregation assessed as lag time at 10 uM; assay type: functional; procedure, shortened: as §3
# Platelet [10] = test: Effect on ADP-induced human platelet aggregation assessed as lag time at 10 uM; assay type: functional; procedure, shortened: as §3
# Platelet [11] = test: Effect on rate of thrombin-induced human platelet aggregation at 0.1 uM; assay type: functional; procedure, shortened: as §3
# Platelet [12] = test: Effect on rate of thrombin-induced human platelet aggregation at 1.0 uM; assay type: functional; procedure, shortened: as §3
# Platelet [13] = test: Effect on rate of thrombin-induced human platelet aggregation at 10 uM; assay type: functional; procedure, shortened: as §3
# Platelet [14] = test: Effect on rate of ADP-induced human platelet aggregation at 10 uM; assay type: functional; procedure, shortened: as §3
# Platelet [15] = test: Effect on thrombin-induced human platelet aggregation at 0.1 uM; assay type: functional; procedure, shortened: as §3
# Platelet [16] = test: Effect on thrombin-induced human platelet aggregation at 1.0 uM; assay type: functional; procedure, shortened: as §3
# Platelet [17] = test: Effect on thrombin-induced human platelet aggregation at 10 uM; assay type: functional; procedure, shortened: as §3
# Platelet [18] = test: Effect on of ADP-induced human platelet aggregation at 10 uM; assay type: functional; procedure, shortened: as §3
# Platelet [19] = test: Effect on thrombin-induced human platelet aggregation assessed as lag time in presence of catalase; assay type: functional
# Procedure, shortened: (§4)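 Washed human platelets in HBS with 1 mM Ca2+. Treated with 10 µM compound for 30 min, plus either 300 U/mL catalase for 10 min or 100 µM colchicine for 2 h; controls received each agent alone or vehicle. Thrombin 0.1 U/mL at 37 °C, stirring at 1200 rpm. Lag time, % rate and % aggregation recorded; mean ± SEM, six determinations.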
# Platelet [20] = test: Effect on rate of thrombin-induced human platelet aggregation in presence of catalase; assay type: functional; procedure, shortened: as §4
# Platelet [21] = test: Effect on thrombin-induced human platelet aggregation in presence of catalase; assay type: functional; procedure, shortened: as §4
# Platelet [22] = test: Effect on thrombin-induced human platelet aggregation assessed as lag time in presence of colchicine; assay type: functional; procedure, shortened: as §4
# Platelet [23] = test: Effect on rate of thrombin-induced human platelet aggregation in presence of colchicine; assay type: functional; procedure, shortened: as §4
# Platelet [24] = test: Effect on thrombin-induced human platelet aggregation in presence of colchicine; assay type: functional; procedure, shortened: as §4
# Platelet [25] = test: Effect on thrombin-induced microtubular reorganization at 10 uM after 30 mins; assay type: functional, Homo sapiens
# Procedure, shortened: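 Platelets pretreated with 10 µM compound for 30 min at 37 °C, then 0.1 U/mL thrombin for 1 min in HBS at 2 × 10^7 cells/mL. Fixed in an equal volume of ice-cold 3% formaldehyde in PBS for 10 min, permeabilized with 0.025% NP40, stained 30 min with 1 µM Oregon Green 488 paclitaxel. Fluorescence at ex 488/em 522 nm; n = 6.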
# [26] = molecular target: Tyrosine-protein kinase BTK (Homo sapiens) (UniProt Q06187); test: Effect on thrombin-induced Btk activation at 10 uM after 30 mins
# Tyrosine-protein kinase BTK (Homo sapiens), sequence (Q06187 whole entry): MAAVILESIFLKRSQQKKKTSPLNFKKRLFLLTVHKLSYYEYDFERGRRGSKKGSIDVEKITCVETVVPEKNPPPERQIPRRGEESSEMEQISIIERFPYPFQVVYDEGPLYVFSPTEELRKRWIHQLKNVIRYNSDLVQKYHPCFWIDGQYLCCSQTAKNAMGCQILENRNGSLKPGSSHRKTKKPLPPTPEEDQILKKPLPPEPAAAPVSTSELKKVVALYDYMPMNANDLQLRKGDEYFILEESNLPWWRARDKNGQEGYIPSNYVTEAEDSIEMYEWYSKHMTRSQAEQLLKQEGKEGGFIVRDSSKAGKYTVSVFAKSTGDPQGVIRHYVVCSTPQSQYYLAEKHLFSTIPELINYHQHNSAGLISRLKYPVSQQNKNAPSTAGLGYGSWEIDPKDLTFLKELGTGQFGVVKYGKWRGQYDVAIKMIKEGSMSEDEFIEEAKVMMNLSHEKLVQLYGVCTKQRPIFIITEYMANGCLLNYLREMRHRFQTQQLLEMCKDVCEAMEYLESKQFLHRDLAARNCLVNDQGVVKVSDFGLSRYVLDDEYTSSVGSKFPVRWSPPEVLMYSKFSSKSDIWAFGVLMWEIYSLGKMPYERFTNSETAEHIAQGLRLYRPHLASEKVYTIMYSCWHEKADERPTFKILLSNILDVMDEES
# Procedure, shortened: (§5)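 Platelets in HBS with 1 mM Ca2+ held 30 min at 37 °C with 10 µM compound, alone or with 300 U/mL catalase (10 min). Samples taken 10 s before and 30 s after 0.1 U/mL thrombin, lysed in Laemmli buffer. Western blot for phospho-Btk Y223, reprobed for total Btk. Densitometry as % of resting control; mean ± SEM, four experiments.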
# [27] = molecular target: Tyrosine-protein kinase BTK (Homo sapiens) (UniProt Q06187); test: Effect on thrombin-induced Btk activation in presence of catalase; procedure, shortened: as §5
# Platelet [28] = test: Reduction of thrombin-induced phosphotyrosine content in human platelets at 10 uM after 30 mins
smiles,measurement,setting,value
C/C(O)=C(\C#N)C(=O)Nc1cc(Br)ccc1Br,Time,Platelet [1],24.3 s
same,Activity,Platelet [2],66.3%
same,Activity,Platelet [3],68.7%
Cc1ccc(-c2nn(C(C)(C)C)c3ncnc(N)c23)cc1,Time,Platelet [1],26.5 s
same,Activity,Platelet [2],59.7%
same,Activity,Platelet [3],67.1%
Oc1cc(O)c2c(c1)O[C@@]1(c3ccc(O)c(O)c3)Oc3cc(O)c4c(c3[C@@H]2[C@H]1O)O[C@H](c1ccc(O)c(O)c1)[C@H](O)[C@H]4c1c(O)cc(O)c2c1O[C@H](c1ccc(O)c(O)c1)[C@H](O)C2 [CINNAMTANNIN B1],Activity,[4],Active
same,Activity,[5],Active
same,Activity,Platelet [6],inactive
same,Time,Platelet [7],9.2 s
same,Time,Platelet [8],9.8 s
same,Time,Platelet [9],10.6 s
same,Time,Platelet [10],15.6 s
same,Activity,Platelet [11],49%
same,Activity,Platelet [12],43.7%
same,Activity,Platelet [13],42.1%
same,Activity,Platelet [14],9%
same,Activity,Platelet [15],81.9%
same,Activity,Platelet [16],80.6%
same,Activity,Platelet [17],71.8%
same,Activity,Platelet [18],9.5%
same,Time,Platelet [19],9.1 s
same,Activity,Platelet [20],48.1%
same,Activity,Platelet [21],77%
same,Time,Platelet [22],15 s
same,Activity,Platelet [23],40.3%
same,Activity,Platelet [24],74.6%
same,Activity,Platelet [25],15%
same,Activity,[26],50%
same,Activity,[27],90%
same,Activity,Platelet [28],Active
COc1cc2c(c(OC)c1OC)-c1ccc(OC)c(=O)cc1[C@@H](NC(C)=O)CC2 [COLCHICINE],Time,Platelet [7],9.3 s
same,Activity,Platelet [11],59%
same,Activity,Platelet [15],71.2%
